{"source": "ChEMBL document CHEMBL4152257", "about": "“Discovery of novel β-carboline/acylhydrazone hybrids as potent antitumor agents and overcome drug resistance” (Eur J Med Chem, 2018)", "key": {"[1]": {"tested_on": "NCI/ADR-RES", "assay": "Induction of apoptosis in human MCF7/ADR cells assessed as viable cells at 30 uM after 48 hrs by annexin V-FITC/PI dual staining based flow cytometry (reference value: 89.8%)", "format": "functional", "conditions": "read-out: Activity"}, "[2]": {"tested_on": "MCF7", "assay": "Induction of apoptosis in human MCF7 cells assessed as early apoptotic cells at 30 uM after 48 hrs by annexin V-FITC/PI dual staining based flow cytometry (reference value: 11%)", "format": "functional"}, "[3]": {"tested_on": "MCF7", "assay": "Induction of apoptosis in human MCF7 cells assessed as viable cells at 100 uM after 48 hrs by annexin V-FITC/PI dual staining based flow cytometry (reference value: 77.8%)", "format": "functional", "conditions": "MCF7, 48 h, read-out: Activity"}, "[4]": {"tested_on": "MCF7", "assay": "Induction of apoptosis in human MCF7 cells assessed as late apoptotic cells after 48 hrs by annexin V-FITC/PI dual staining based flow cytometry", "format": "functional, cell-based"}, "[5]": {"tested_on": "MCF7", "assay": "Induction of apoptosis in human MCF7 cells assessed as early apoptotic cells at 100 uM after 48 hrs by annexin V-FITC/PI dual staining based flow cytometry (reference value: 11%)", "format": "functional"}, "[6]": {"tested_on": "MCF7", "assay": "Induction of apoptosis in human MCF7 cells assessed as late apoptotic cells at 100 uM after 48 hrs by annexin V-FITC/PI dual staining based flow cytometry (reference value: 11.1%)", "format": "functional"}, "[7]": {"assay": "Selectivity ratio of IC50 for HUVEC to IC50 for human A2780T cells", "format": "toxicity", "conditions": "HUVEC versus A2780T cells"}, "[8]": {"tested_on": "MCF7", "assay": "Antiproliferative activity against human MCF7 cells after 48 to 72 hrs by MTT assay", "format": "functional, cell-based", "outline": "(§1)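 Cells in log phase seeded and allowed to adhere, then exposed to graded compound concentrations for 48 h or 72 h; MTT added for a further 2-3 h, formazan dissolved in DMSO. IC50 taken from dose-response curves; mean ± SD of at least three independent experiments.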"}, "[9]": {"tested_on": "MCF7", "assay": "Induction of apoptosis in human MCF7 cells assessed as early apoptotic cells at 3 uM after 48 hrs by annexin V-FITC/PI dual staining based flow cytometry (reference value: 11%)", "format": "functional"}, "[10]": {"tested_on": "MCF7", "assay": "Cell cycle arrest in human MCF7 cells assessed as accumulation at G2/M phase at 30 uM after 18 hrs by propidium iodide staining based flow cytometry (reference value: 9.98%)", "format": "functional"}, "[11]": {"tested_on": "MCF7", "assay": "Cell cycle arrest in human MCF7 cells assessed as accumulation at G2/M phase after 18 hrs by propidium iodide staining based flow cytometry", "format": "functional"}, "[12]": {"tested_on": "A2780/Taxol", "assay": "Antiproliferative activity against human A2780T cells after 48 to 72 hrs by MTT assay", "format": "functional, cell-based", "outline": "as §1"}, "[13]": {"tested_on": "NCI/ADR-RES", "assay": "Induction of apoptosis in human MCF7/ADR cells assessed as early apoptotic cells at 10 uM after 48 hrs by annexin V-FITC/PI dual staining based flow cytometry (reference value: 2.72%)", "format": "functional"}, "[14]": {"tested_on": "NCI/ADR-RES", "assay": "Induction of apoptosis in human MCF7/ADR cells assessed as viable cells at 100 uM after 48 hrs by annexin V-FITC/PI dual staining based flow cytometry (reference value: 89.8%)", "format": "functional", "conditions": "read-out: Activity"}, "[15]": {"assay": "Resistance index, ratio of IC50 for human A549/TR cells to IC50 for human A549 cells", "format": "functional"}, "[16]": {"tested_on": "MCF7", "assay": "Cell cycle arrest in human MCF7 cells assessed as accumulation at S phase at 100 uM after 18 hrs by propidium iodide staining based flow cytometry (reference value: 44.80%)", "format": "functional"}, "[17]": {"tested_on": "MCF7", "assay": "Induction of apoptosis in human MCF7 cells assessed as necrotic cells at 100 uM after 48 hrs by annexin V-FITC/PI dual staining based flow cytometry (reference value: 0.16%)", "format": "functional"}, "[18]": {"tested_on": "NCI/ADR-RES", "assay": "Induction of apoptosis in human MCF7/ADR cells assessed as necrotic cells at 3 uM after 48 hrs by annexin V-FITC/PI dual staining based flow cytometry (reference value: 2.43%)", "format": "functional"}, "[19]": {"tested_on": "MCF7", "assay": "Cell cycle arrest in human MCF7 cells assessed as accumulation at S phase at 10 uM after 18 hrs by propidium iodide staining based flow cytometry (reference value: 44.80%)", "format": "functional"}, "[20]": {"tested_on": "Raji", "assay": "Antiproliferative activity against human Raji cells after 48 to 72 hrs by MTT assay", "format": "functional, cell-based", "outline": "as §1"}, "[21]": {"tested_on": "NCI-H460", "assay": "Antiproliferative activity against human H460 cells at 1 uM after 48 to 72 hrs by MTT assay relative to control", "format": "functional", "outline": "(§2)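 Single-concentration screen in the MTT proliferation assay: log-phase cells seeded and allowed to adhere, exposed to compound at 1 µM for 48 h or 72 h, MTT added for 2-3 h, formazan dissolved in DMSO; percent inhibition versus control.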"}, "[22]": {"tested_on": "MCF7", "assay": "Cell cycle arrest in human MCF7 cells assessed as accumulation at G0/G1 phase at 3 uM after 18 hrs by propidium iodide staining based flow cytometry (reference value: 45.22%)", "format": "functional"}, "[23]": {"tested_on": "Raji", "assay": "Antiproliferative activity against human Raji cells at 1 uM after 48 to 72 hrs by MTT assay relative to control", "format": "functional", "outline": "as §2"}, "[24]": {"tested_on": "MCF7", "assay": "Induction of apoptosis in human MCF7 cells assessed as necrotic cells at 3 uM after 48 hrs by annexin V-FITC/PI dual staining based flow cytometry (reference value: 0.16%)", "format": "functional"}, "[25]": {"tested_on": "NCI/ADR-RES", "assay": "Induction of apoptosis in human MCF7/ADR cells assessed as late apoptotic cells at 10 uM after 48 hrs by annexin V-FITC/PI dual staining based flow cytometry (reference value: 5.02%)", "format": "functional"}, "[26]": {"assay": "Selectivity ratio of IC50 for HUVEC to IC50 for human A549/TR cells", "format": "toxicity", "conditions": "HUVEC versus A549/TR cells"}, "[27]": {"tested_on": "MCF7", "assay": "Induction of apoptosis in human MCF7 cells assessed as necrotic cells at 30 uM after 48 hrs by annexin V-FITC/PI dual staining based flow cytometry (reference value: 0.16%)", "format": "functional"}, "[28]": {"tested_on": "NCI/ADR-RES", "assay": "Induction of apoptosis in human MCF7/ADR cells assessed as late apoptotic cells at 30 uM after 48 hrs by annexin V-FITC/PI dual staining based flow cytometry (reference value: 5.02%)", "format": "functional"}, "[29]": {"tested_on": "A549/TR", "assay": "Antiproliferative activity against human A549/TR cells after 48 to 72 hrs by MTT assay", "format": "functional, cell-based", "outline": "as §1"}, "[30]": {"tested_on": "MCF7", "assay": "Antiproliferative activity against human MCF7 cells at 1 uM after 48 to 72 hrs by MTT assay relative to control", "format": "functional", "outline": "as §2"}, "[31]": {"assay": "Selectivity ratio of IC50 for HUVEC to IC50 for human A2780S cells", "format": "toxicity", "conditions": "HUVEC versus A2780S cells"}, "[32]": {"tested_on": "A549", "assay": "Antiproliferative activity against human A549 cells after 48 to 72 hrs by MTT assay", "format": "functional, cell-based", "outline": "as §1"}, "[33]": {"tested_on": "NCI-H460", "assay": "Antitumor activity against human H460 cells xenografted in athymic nude Balb/C mouse assessed as tumor growth inhibition at 100 mg/kg, po administered 3 times per week measured on day 18 relative to control", "format": "functional", "conditions": "432 h, read-out: TGI", "outline": "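Nude mice (5-6 weeks old, female) implanted sc in right flank with 5 × 10^6 H460 cells in HBSS; at 100 mm3 tumours, randomised 6 per group to vehicle, oral 100 mg/kg three times weekly, or ip 30 mg/kg once weekly. Tumour volume by caliper every 2 days as (π/6) × length × width²; body weight recorded; inhibition from tumour weights versus control.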"}, "[34]": {"tested_on": "MCF7", "assay": "Cell cycle arrest in human MCF7 cells assessed as accumulation at S phase at 30 uM after 18 hrs by propidium iodide staining based flow cytometry (reference value: 44.80%)", "format": "functional"}}}
{"smiles": "N#Cc1ccc(COc2cccc(/C=N/NC(=O)c3cc4c(cn3)[nH]c3ccccc34)c2)cc1", "values": [{"measurement": "viability at 30 µM", "setting": "[1]", "result": 64.8, "unit": "%"}, {"measurement": "Activity", "setting": "[2]", "result": 19.4, "unit": "%"}, {"measurement": "viability at 100 µM", "setting": "[3]", "result": 47.2, "unit": "%"}, {"measurement": "Activity", "setting": "[4]", "result": "Dose-dependent effect"}, {"measurement": "Activity", "setting": "[5]", "result": 13, "unit": "%"}, {"measurement": "Activity", "setting": "[6]", "result": 38.9, "unit": "%"}, {"measurement": "selectivity ratio", "setting": "[7]", "result": 22.2}, {"measurement": "IC50", "setting": "[8]", "result": "930 to 1020", "unit": "nM"}, {"measurement": "Activity", "setting": "[9]", "result": 15.3, "unit": "%"}, {"measurement": "Activity", "setting": "[10]", "result": 6.06, "unit": "%"}, {"measurement": "Activity", "setting": "[11]", "result": "Dose-dependent effect"}, {"measurement": "IC50", "setting": "[12]", "result": 3.99, "unit": "µM"}, {"measurement": "Activity", "setting": "[13]", "result": 4.38, "unit": "%"}, {"measurement": "viability at 100 µM", "setting": "[14]", "result": 53.5, "unit": "%"}, {"measurement": "Ratio IC50", "setting": "[15]", "result": 2.28}, {"measurement": "Activity", "setting": "[16]", "result": 53.88, "unit": "%"}, {"measurement": "Activity", "setting": "[17]", "result": 0.76, "unit": "%"}, {"measurement": "Activity", "setting": "[18]", "result": 6.04, "unit": "%"}, {"measurement": "Activity", "setting": "[19]", "result": 56.38, "unit": "%"}, {"measurement": "IC50", "setting": "[20]", "result": "1060 to 1200", "unit": "nM"}, {"measurement": "inhibition at 1 µM", "setting": "[21]", "result": 51, "unit": "%"}, {"measurement": "Activity", "setting": "[22]", "result": 34.57, "unit": "%"}, {"measurement": "inhibition at 1 µM", "setting": "[23]", "result": 42.7, "unit": "%"}, {"measurement": "Activity", "setting": "[24]", "result": 0.26, "unit": "%"}, {"measurement": "Activity", "setting": "[25]", "result": 19.1, "unit": "%"}, {"measurement": "selectivity ratio", "setting": "[26]", "result": 28.3}, {"measurement": "Activity", "setting": "[27]", "result": 0.93, "unit": "%"}, {"measurement": "Activity", "setting": "[28]", "result": 21.9, "unit": "%"}, {"measurement": "IC50", "setting": "[29]", "result": 3.13, "unit": "µM"}, {"measurement": "inhibition at 1 µM", "setting": "[30]", "result": 59.6, "unit": "%"}, {"measurement": "selectivity ratio", "setting": "[31]", "result": 29.3}, {"measurement": "IC50", "setting": "[32]", "result": 1370, "unit": "nM"}, {"measurement": "inhibition in vivo at 100 mg/kg", "setting": "[33]", "result": 17.2, "unit": "%"}, {"measurement": "Activity", "setting": "[34]", "result": 55.32, "unit": "%"}]}
